Activity, GI50 and inhibition data for 2 molecules are collected here from ChEMBL document CHEMBL1155482, “Synthesis, anticancer activity and apoptosis inducing ability of anthranilamide-PBD conjugates” (2010).

A word on the GI50: it is the concentration at which growth is held to half of that of the control.

The test system of test [1] is A-375. Put plainly: Cell cycle arrest in human A375 cells assessed as accumulation at S phase at 1 uM by FACS analysis. In kind it is functional. Summed up: (§1)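 A375 cells were exposed to compound for 24 h, and cell cycle distribution was measured by FACS. The sub-G1 peak (labelled G0) was scored as the apoptotic cell percentage and compared with untreated control cells.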
(In flow cytometry, cells or beads pass a laser one at a time.)

The subject of the next test is COLO 205. Nature of the test: Cytotoxicity against human COLO205 cells after 48 hrs by SRB assay. It counts as functional. The following applies: COLO 205, 48 h. In a few lines: (§2)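 Sulforhodamine B assay estimating cell density from cellular protein content, run on human cancer lines of lung, breast, oral, colon, cervix, ovary and prostate origin, with GI50 values derived.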
Background: The SRB assay estimates cell density from bound dye.

Test [2] has as its system A-375. Nature of the test: Cell cycle arrest in human A375 cells assessed as accumulation at G2/M phase at 1 uM by FACS analysis. In kind it is functional. Summed up: as §1
The nature of test [3]: Cytotoxicity against human Gurav cells after 48 hrs by SRB assay. In kind it is functional. Summed up: as §2
Test [4] relates to A-375. Put plainly: Induction of apoptosis in human A375 cells assessed as cells in dub G1 phase at 1 uM after 24 hrs by FACS analysis. In kind it is functional. In a few lines: as §1
For the next test, the system named is PC-3. Nature of the test: Cytotoxicity against human PC3 cells after 48 hrs by SRB assay. In kind it is functional. The following applies: PC-3, 48 h. Summed up:
as §2

Test [5] relates to A-375. Put plainly: Induction of apoptosis in human A375 cells assessed as caspase 3 activation at 1 uM after 24 hrs by fluorimetry. In kind it is functional, cell-based. In a few lines:
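Caspase-3 activity in treated A375 cells was measured by fluorimetry relative to untreated cells.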

The next test concerns MCF7. Nature of the test: Cytotoxicity against human MCF7 cells after 48 hrs by SRB assay. The following applies: MCF7, 48 h. It counts as functional. Summed up:
as §2

For test [6], the system named is A-375. Put plainly: Antitumor activity against human A375 cells assessed as cell viability at 1 uM after 24 hrs by MTT assay. It counts as functional, cell-based. (Tetrazolium assays rely on reduction of a dye to a coloured formazan, in cell work by metabolically active cells.)
The subject of a further test is A549. Nature of the test: Cytotoxicity against human A549 cells after 48 hrs by SRB assay. It counts as functional. The following applies: A549, 48 h. Summed up:
as §2

The subject of a further test is HOP-62. Put plainly: Cytotoxicity against human HOP62 cells after 48 hrs by SRB assay. In kind it is functional. The note with it: HOP-62, 48 h. In a few lines: as §2
The next test has as its system ZR-75-1. Put plainly: Cytotoxicity against human ZR-75-1 cells after 48 hrs by SRB assay. In kind it is functional. The note with it: ZR-75-1, 48 h. Summed up:
as §2

The subject of a further test is A2780. Nature of the test: Cytotoxicity against human A2780 cells after 48 hrs by SRB assay. In kind it is functional. The following applies: A2780, 48 h. In a few lines: as §2
In test [7] the test system is A-375. Put plainly: Cell cycle arrest in human A375 cells assessed as accumulation at G0/G1 phase at 1 uM by FACS analysis. It counts as functional. Summed up:
as §1

The subject of the next test is SiHa. Nature of the test: Cytotoxicity against human SiHa cells after 48 hrs by SRB assay. It counts as functional. Summed up:
as §2

Test [8] can be described thus: Cytotoxicity against human DWD cells after 48 hrs by SRB assay. It counts as functional. In a few lines:
as §2

The test system of another test is KB. Nature of the test: Cytotoxicity against human KB cells after 48 hrs by SRB assay. In kind it is functional. Summed up: as §2
Test [9] has as its target T1, Type II restriction enzyme BamHI (Bacillus amyloliquefaciens) (UniProt P23940).
T1 sequence (whole entry): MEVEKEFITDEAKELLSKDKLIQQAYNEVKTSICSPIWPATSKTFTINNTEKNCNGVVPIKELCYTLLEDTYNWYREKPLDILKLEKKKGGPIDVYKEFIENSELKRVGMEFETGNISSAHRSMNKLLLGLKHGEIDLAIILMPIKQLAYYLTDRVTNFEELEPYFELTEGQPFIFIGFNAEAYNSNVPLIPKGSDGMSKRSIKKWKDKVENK
Nature of the test: Inhibition of Bacillus amyloliquifaction Bam H1-mediated restriction digestion of pBR322 at 4 uM by RED 100 assay. Summed up:
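Restriction enzyme digestion (RED 100) of vector DNA by BamHI after exposure to compound at 2, 4, 8, 16 and 32 micromolar, with controls of vector cut without compound and uncut vector DNA.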

Test [10] deals with A-375. Nature of the test: Induction of apoptosis in human A375 cells assessed as p53 protein expression at 1 uM after 24 hrs by Western blotting. In kind it is functional, cell-based. In a few lines:
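A375 cells were treated for 24 h, and lysates were probed for p53 by western blot with a p53-specific antibody. Untreated cells served as control and β-actin as loading control.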

Activity calls are given as the source filed them. No cut-off for these calls is given here.

Take `COc1cc2c(cc1OCCCN1CCN(C(=O)c3ccccc3NCc3ccc4ccccc4c3)CC1)N=C[C@@H]1CCCN1C2=O`: the Activity in the test on A-375 [1] is listed as 6.32%; in the test on A-375 [2], 6.32%; with A-375 [4], 5.486%; in the test with A-375 [7], 83.66%. Moreover, the GI50 in the test with COLO 205 was determined as 180 nM; in test [3] it was 170 nM; with PC-3, 140 nM; in the test on MCF7 it was 140 nM; in the test with A549 it was 170 nM; in the test on HOP-62, 1700 nM. Further, the GI50 in the test on ZR-75-1 worked out at 150 nM; in the test on A2780 it was 170 nM; in the test with SiHa, 160 nM; in test [8] it was 140 nM; with KB it was 150 nM. The outcome in the test on A-375 [5] and with A-375 [6] was Active.

Turning to `COc1cc2c(cc1OCCCCCN1CCN(C(=O)c3ccccc3NCc3ccc4ccccc4c3)CC1)N=C[C@@H]1CCCN1C2=O`, the Activity with A-375 [1] came out at 7.09%; with A-375 [2], 1.97%; with A-375 [4], 7.333%; with A-375 [7], 91.94%. Further, the GI50 in the test with COLO 205 was determined as 150 nM; in [3], 140 nM; in the test on PC-3, 140 nM; with MCF7, 130 nM; in the test with A549, 170 nM; with HOP-62 it was 1800 nM. Moreover, the GI50 came to 150 nM with ZR-75-1; 140 nM in the test with A2780; 150 nM in the test on SiHa; 130 nM in test [8]; 130 nM in the test on KB. In addition, the inhibition result in [9] was “Active”. The result in the test with A-375 [5], in the test on A-375 [6] and with A-375 [10] was Active.
